Compound activity from PubChem BioAssay.
Shown are actives, neighbours in structure and some others; about 1.8% of the full set was active somewhere.
SIAE inh – blocks human sialic acid acetylesterase | inhibition, % at 9.66 µM | Q9HAT2 | SIAE FP-Rh probe binding, fluorescence polarization | 370,000 compounds, 0.69% hits;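 active = inhibition above a cutoff: mean of compounds within the control limits plus 3 SD of those, cut at about 17% in these data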
TCR-CD3 inh – inhibitors of human TCR-CD3 interaction; TAMRA-labeled TCR probe fluorescence, biochemical; inhibition, % at 9.4 µM; 360,000 compounds, 0.37% hits; AID 651800; in the data active = inhibition above about 19%;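 note: recombinant mutant TCR 2C K166C tagged with TAMRA read by polarization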
DDE Tn7 FP inh – inhibitors of Tn7 peptide binding to human fibrin DD(E); FP displacement of FITC-Tn7 peptide from fibrin DD(E); 0% = median of compound wells per plate; inhibition, % at 8.3 µM; 370,000 compounds, 0.13% hits; AID 720508;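 active = inhibition above the mean of compounds falling within the control limits plus 3 SD of them, cut at about 14% in these data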
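Assay system: human fibrin DD(E) protein / Input: 2 µM fibrin DD(E) / Benchmarks: high control of 10 µM Aha-Tn7 peptide / Measured by: fluorescence polarization of the labelled Tn7 tracer / Medium: Tris buffer with calcium and detergent, pH 7.8 / Timing: 10 min compound pre-incubation, 3 h probe incubation at room temperature / Repeats: one replicate per compound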
DDE Tn6 FP inh – DD(E)-Tn6 binding inhibition, primary FP screen; 370,000 compounds, 0.21% hits; P02675; AID 720509; inhibition, % at 8.3 µM; Fibrin DD(E) TRITC-Tn6 fluorescence polarization displacement;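 active = inhibition above a per-campaign cutoff: mean of compounds within control limits plus 3 SD, cut at about 15% in these data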
HTRA1 inh – inhibitors of human serine peptidase HTRA1. Q92743. recombinant HTRA1, FP-rhodamine activity-based probe, fluorescence polarization. inhibition, % at 5.96 µM. 340,000 compounds, 0.5% hits. AID 504803; in the data active = inhibition above about 36%
Target sequence (Q92743 whole entry, looked up): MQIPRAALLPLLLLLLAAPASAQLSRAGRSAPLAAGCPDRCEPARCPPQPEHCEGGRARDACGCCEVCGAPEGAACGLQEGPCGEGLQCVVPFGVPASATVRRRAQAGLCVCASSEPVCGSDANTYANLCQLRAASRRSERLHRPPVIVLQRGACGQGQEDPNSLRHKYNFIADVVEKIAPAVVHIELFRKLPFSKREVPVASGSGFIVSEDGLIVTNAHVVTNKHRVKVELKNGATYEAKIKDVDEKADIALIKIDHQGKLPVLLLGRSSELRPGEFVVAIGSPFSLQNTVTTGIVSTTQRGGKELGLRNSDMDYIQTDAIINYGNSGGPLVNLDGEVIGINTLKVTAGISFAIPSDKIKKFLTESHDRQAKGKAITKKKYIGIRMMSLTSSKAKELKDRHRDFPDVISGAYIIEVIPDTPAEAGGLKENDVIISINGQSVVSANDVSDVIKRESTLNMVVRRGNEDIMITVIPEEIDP
ABHD4 inh – ABHD4 (mouse) inhibition, primary FP screen. Q8VD66. purified mABHD4, FP-Rh probe fluorescence polarization. inhibition, % at 8.92 µM. 370,000 compounds, 0.54% hits;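 active = inhibition exceeding the mean over every tested compound plus 3 SD, cut at about 30% in these data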
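Material: mouse ABHD4 enzyme, wild type; Benchmarks: S159A mutant high control, sample median low control; Buffer or medium: HEPES pH 7.0, NaCl, Pluronic buffer; Signal: fluorescence polarization; Read-out: percent inhibition of probe binding, normalized to plate controls; Timing: pre-incubation 45 min, probe exposure 60 min, at 25 °C; Dosing: 8.92 µM, single dose.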
SIAE confirm – confirmation of human SIAE inhibitors; inhibition, % at 9.66 µM; shares compounds with SIAE inh; SIAE FP-Rh activity-based probe, fluorescence polarization; 2,300 compounds, 13% hits;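 active = mean inhibition of the replicates above the hit cutoff set in the primary screen, cut at about 17% in these data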;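 note: inhibitors lower polarization as more probe stays unbound to SIAE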
A number is an active result; n = inactive; x = no result shown; ! = a repeat was not active.

SMILES	SIAE inh	TCR-CD3 inh	DDE Tn7 FP inh	DDE Tn6 FP inh	HTRA1 inh	ABHD4 inh	SIAE confirm
Cc1ccc(S(=O)(=O)N2CCCN(C(=O)CNC(=O)c3cccc(C)c3)CC2)cc1	n	n	n	n	n	n	x
Cc1ccnc(NC(=O)c2cccc(S(=O)(=O)NCc3ccccc3)c2)c1	21	n	n	n	n	n	n
CCC(CC)C(=O)NCCCCc1ccccc1	19.9	n	n	n	n	n	n
COC(=O)c1ccccc1C(=O)c1cccc2ccccc12	n	n	n	n	n	n	x
CC(=O)Nc1c(NC(C)(C)C)c2ccccc2oc1=O	21	n	n	n	n	n	n
O=C(N/N=C/c1c(O)ccc2ccccc12)Nc1ccccc1	52	n	n	n	x	n	49
COc1ccc(/C=N/NC(=O)c2ccc(C)cc2)cc1CN1CCN(c2ccc(F)cc2)CC1	x	x	x	x	n	x	x
COc1cccc(-c2nc3ccc(C(=O)NC(C)Cc4cccnc4)cc3o2)c1 (stereo not drawn)	n	n	n	n	n	n	x
O=C(CN1C(=O)/C(=C/c2ccco2)SC1=S)Nc1ccc(O)c(C(=O)O)c1	n	n	n	n	n	n	x
CCCOc1ccc(OCCN2CCCC(C)C2)cc1 (stereo not drawn)	20.4	n	n	n	n	n	n
O=C(N/N=C\c1cc(Br)ccc1O)c1ccc(S(=O)(=O)N2CCCCC2)cc1	32.1	n	n	n	n	n	39.4
CC(=O)Nc1ccc2c(O)cc(S(=O)(=O)O)cc2c1	n	n	n	n	n	n	x
Cc1ccccc1N1CC(=O)N(c2ccccc2C)CC1=O	n	n	n	n	n	n	x
COC(=O)c1cc(Br)c(=O)n(CCN2CCCCC2)c1	n	n	n	n	n	n	x
COC(=O)C(Cc1c[nH]c2ccccc12)NC(=O)c1cncc(Br)c1 (stereo not drawn)	20.3	n	n	n	n	n	n
CN1Cc2c(N3CCOCC3)nc3sc(C#N)c(N)c3c2CC1(C)C	19.9	n	n	n	n	n	n
Cc1ccc(C(c2ccc(C)o2)c2cccc([N+](=O)[O-])c2O)o1	n	n	n	n	n	n	x
N#Cc1ccccc1NCC(=O)N1CCN(S(=O)(=O)c2ccccc2)CC1	17	n	n	n	n	n	n
Cn1c(=O)oc2cc(S(=O)(=O)N3CCC(C(=O)N4CCN(c5ccc(F)cc5)CC4)CC3)ccc21	19.5	n	n	n	n	n	n
N#CC(=C1C=C(Br)C(=NO)C=C1Cl)c1cccc2ccccc12	17.8	n	n	n	n	n	n
O=C(O)C1CCN(C(=O)CSc2nc3cc(Cl)ccc3c(=O)n2Cc2ccccc2)CC1	n	n	n	n	n	n	x
O=C(CSc1ccccc1)Nc1ccc(N2CCOCC2)c(F)c1	17.7	n	n	n	n	n	n
CO[C@@H]1CN(C)C(=O)c2cc(NC(=O)Nc3cc(F)ccc3F)ccc2OC[C@H](C)N(C(=O)c2cnccn2)C[C@@H]1C	n	n	n	n	x	n	x
COCCCNC(=O)CCCn1c(=O)c2ccccc2n(Cc2cccc([N+](=O)[O-])c2)c1=O	n	n	n	n	n	n	x
O=C(O)CSCC(=O)N1CCN(S(=O)(=O)c2ccccc2)CC1	21	n	n	n	n	n	n
SMILES	SIAE inh	TCR-CD3 inh	DDE Tn7 FP inh	DDE Tn6 FP inh	HTRA1 inh	ABHD4 inh	SIAE confirm
Cc1ccc(NC(=O)C2COc3ccccc3O2)cc1S(=O)(=O)N1CCCCC1 (stereo not drawn)	n	n	n	n	n	n	x
CC(C)(C)N(NC(=O)Nc1ccc(Cl)cc1)C(=O)c1ccccc1	17	n	n	n	n	n	n
CC1(C(=O)NS(=O)(=O)c2cccc(C#N)c2)CCN1C(=O)Cc1ccccc1Cl (stereo not drawn)	n	n	n	n	x	n	x
COc1cccc(-c2cc(CNC(=O)[C@H]3O[C@@H](n4cnc(C(N)=O)n4)[C@H](O)[C@@H]3O)no2)c1	77	n	n	n	x	n	80
CC(C(=O)NCc1cccs1)n1cccc1 (stereo not drawn)	20.2	n	n	n	n	n	n
Clc1ccc(SCc2csc(N3CCOCC3)n2)cc1	18.0	n	n	n	n	n	n
